This note sets out measurements from ChEMBL document CHEMBL4325904 (Eur J Med Chem, 2019).

The target of data set [1] is T1, Polyamine deacetylase HDAC10 (Homo sapiens, UniProt Q969S8).
T1 sequence (Q969S8 whole entry): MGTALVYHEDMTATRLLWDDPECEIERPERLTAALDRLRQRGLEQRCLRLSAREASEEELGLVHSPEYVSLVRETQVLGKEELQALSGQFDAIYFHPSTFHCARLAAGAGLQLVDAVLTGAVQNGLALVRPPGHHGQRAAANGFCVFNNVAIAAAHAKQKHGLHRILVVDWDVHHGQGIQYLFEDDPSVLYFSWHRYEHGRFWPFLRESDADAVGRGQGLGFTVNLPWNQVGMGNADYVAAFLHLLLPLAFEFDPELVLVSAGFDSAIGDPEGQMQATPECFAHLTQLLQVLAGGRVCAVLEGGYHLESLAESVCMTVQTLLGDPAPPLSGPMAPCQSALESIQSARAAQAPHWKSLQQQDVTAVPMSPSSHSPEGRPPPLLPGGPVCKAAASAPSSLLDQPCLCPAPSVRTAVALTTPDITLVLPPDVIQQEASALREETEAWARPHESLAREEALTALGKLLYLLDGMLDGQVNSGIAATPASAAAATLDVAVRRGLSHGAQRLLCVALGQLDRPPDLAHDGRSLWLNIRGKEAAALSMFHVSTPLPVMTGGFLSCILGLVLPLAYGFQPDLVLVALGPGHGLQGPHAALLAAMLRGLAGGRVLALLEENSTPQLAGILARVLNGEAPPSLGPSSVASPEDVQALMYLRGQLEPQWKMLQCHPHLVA
As to the kind of experiment: Inhibition of human HDAC10 using RHKK-Ac as substrate by fluorimetric assay.

Data set [2] deals with Histone deacetylase 3/Nuclear receptor corepressor 2 (HDAC3/NCoR2) (Homo sapiens, UniProt O15379). The class given is cell-based.
Data set [3] is filed under the species Homo sapiens. Kind of data set: Selectivity ratio of IC50 for recombinant full length C-terminal FLAG/His-tagged human HDAC1 (1 to 482 residues) to IC50 for recombinant N-terminal GST-tagged human HDAC6 (1 to 1215 residues).
The next data set addresses Histone deacetylase 9 (Homo sapiens, UniProt Q9UKV0). As to the kind of experiment: Inhibition of human HDAC9 using Boc-Lys(trifluoroacetyl)-AMC as substrate by fluorimetric assay.
Another data set has as its target Histone deacetylase 4 (Homo sapiens, UniProt P56524). Kind of data set: Inhibition of recombinant N-terminal GST-tagged /C-terminal His-tagged human HDAC4 (627 to 1084 residues) expressed in Baculovirus infected insect cells using Boc-Lys(trifluoroacetyl)-AMC as substrate by fluorimetric assay.
The target of another data set is T2, Histone deacetylase 7 (Homo sapiens, UniProt Q8WUI4).
T2 sequence (Q8WUI4 whole entry): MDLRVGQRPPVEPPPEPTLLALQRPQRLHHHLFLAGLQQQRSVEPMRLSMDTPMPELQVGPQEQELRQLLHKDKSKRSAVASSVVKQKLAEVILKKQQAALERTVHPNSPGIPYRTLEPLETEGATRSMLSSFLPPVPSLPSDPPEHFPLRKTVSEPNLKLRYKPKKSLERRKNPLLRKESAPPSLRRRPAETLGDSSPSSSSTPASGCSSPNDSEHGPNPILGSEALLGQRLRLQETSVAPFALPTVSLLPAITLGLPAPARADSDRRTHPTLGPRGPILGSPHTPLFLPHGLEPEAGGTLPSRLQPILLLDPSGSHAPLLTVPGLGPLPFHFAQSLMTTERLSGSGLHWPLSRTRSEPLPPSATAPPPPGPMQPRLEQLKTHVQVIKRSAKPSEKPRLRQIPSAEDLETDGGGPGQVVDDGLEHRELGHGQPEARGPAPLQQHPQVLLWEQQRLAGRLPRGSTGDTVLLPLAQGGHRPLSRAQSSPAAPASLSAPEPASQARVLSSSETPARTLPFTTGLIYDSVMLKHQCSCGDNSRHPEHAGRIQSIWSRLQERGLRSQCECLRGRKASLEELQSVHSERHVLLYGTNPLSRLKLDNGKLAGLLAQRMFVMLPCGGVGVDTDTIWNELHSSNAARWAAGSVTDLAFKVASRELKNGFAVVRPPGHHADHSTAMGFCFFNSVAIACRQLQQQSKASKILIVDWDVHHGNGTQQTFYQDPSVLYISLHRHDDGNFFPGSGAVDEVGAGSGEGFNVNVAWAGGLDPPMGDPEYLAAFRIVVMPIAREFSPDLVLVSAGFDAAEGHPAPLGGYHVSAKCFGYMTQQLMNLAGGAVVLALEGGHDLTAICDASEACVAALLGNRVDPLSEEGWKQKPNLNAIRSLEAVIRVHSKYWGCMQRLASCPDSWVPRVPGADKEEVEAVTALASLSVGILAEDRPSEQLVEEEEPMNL
Kind of data set: Inhibition of recombinant N-terminal GST-tagged human HDAC7 (518 to 991 residues) expressed in Baculovirus infected insect cells using Boc-K(Ac)-AMC as substrate by fluorimetric assay.

Data set [4] can be described thus: Drug uptake in zebrafish embryo vasculature at 1 to 20 uM administered from 24 to 50 hrs post fertilization for 24 hrs and measured after 72 hrs by fluorescence microscopic analysis. The class given is ADME, Danio rerio. The following applies: in vivo. The essentials: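 Zebrafish embryos treated with 1, 10 or 20 µM from 24–50 hpf, with 0 µM controls; trunk and tail imaged at 72 hpf by fluorescence microscopy (λex 480 nm, λem 517 nm).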

Another data set addresses Histone deacetylase 2 (Homo sapiens, UniProt Q92769). Kind of data set: Inhibition of recombinant full length C-terminal GST-tagged human HDAC2 (1 to 488 residues) expressed in insect cells using RHK-K(Ac)-AMC as substrate by fluorimetric assay.
In another data set the target is Histone deacetylase 5 (Homo sapiens, UniProt Q9UQL6). As to the kind of experiment: Inhibition of recombinant C-terminal His-tagged human HDAC5 (656 to 1122 residues) expressed in insect cells using Boc-K(Ac)-AMC as substrate by fluorimetric assay.
The species entered for data set [5] is Homo sapiens. Kind of data set: Selectivity ratio of IC50 for human HDAC9 to IC50 for recombinant N-terminal GST-tagged human HDAC6 (1 to 1215 residues).
A further data set addresses Histone deacetylase 1 (Homo sapiens, UniProt Q13547). Kind of data set: Inhibition of recombinant full length C-terminal FLAG/His-tagged human HDAC1 (1 to 482 residues) expressed in sf21 cells using RHK-K(Ac)-AMC as substrate by fluorimetric assay.

Sequence of Histone deacetylase 1 (Q13547 whole entry, the tested form may be a part): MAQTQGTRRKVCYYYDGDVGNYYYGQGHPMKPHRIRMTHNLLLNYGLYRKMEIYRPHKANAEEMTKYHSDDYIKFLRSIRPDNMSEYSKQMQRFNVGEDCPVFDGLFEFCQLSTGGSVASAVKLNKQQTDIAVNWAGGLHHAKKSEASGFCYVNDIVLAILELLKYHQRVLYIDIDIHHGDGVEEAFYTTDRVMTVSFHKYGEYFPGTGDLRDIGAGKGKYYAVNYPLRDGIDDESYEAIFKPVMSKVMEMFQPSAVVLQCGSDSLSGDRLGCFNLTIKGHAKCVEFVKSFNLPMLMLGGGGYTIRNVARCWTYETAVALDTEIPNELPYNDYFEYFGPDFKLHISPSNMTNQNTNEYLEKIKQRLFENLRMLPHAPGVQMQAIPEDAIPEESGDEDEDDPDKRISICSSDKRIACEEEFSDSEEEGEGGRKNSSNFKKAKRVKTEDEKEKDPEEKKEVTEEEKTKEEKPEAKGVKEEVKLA
Sequence of Histone deacetylase 5 (Q9UQL6 whole entry, the tested form may be a part): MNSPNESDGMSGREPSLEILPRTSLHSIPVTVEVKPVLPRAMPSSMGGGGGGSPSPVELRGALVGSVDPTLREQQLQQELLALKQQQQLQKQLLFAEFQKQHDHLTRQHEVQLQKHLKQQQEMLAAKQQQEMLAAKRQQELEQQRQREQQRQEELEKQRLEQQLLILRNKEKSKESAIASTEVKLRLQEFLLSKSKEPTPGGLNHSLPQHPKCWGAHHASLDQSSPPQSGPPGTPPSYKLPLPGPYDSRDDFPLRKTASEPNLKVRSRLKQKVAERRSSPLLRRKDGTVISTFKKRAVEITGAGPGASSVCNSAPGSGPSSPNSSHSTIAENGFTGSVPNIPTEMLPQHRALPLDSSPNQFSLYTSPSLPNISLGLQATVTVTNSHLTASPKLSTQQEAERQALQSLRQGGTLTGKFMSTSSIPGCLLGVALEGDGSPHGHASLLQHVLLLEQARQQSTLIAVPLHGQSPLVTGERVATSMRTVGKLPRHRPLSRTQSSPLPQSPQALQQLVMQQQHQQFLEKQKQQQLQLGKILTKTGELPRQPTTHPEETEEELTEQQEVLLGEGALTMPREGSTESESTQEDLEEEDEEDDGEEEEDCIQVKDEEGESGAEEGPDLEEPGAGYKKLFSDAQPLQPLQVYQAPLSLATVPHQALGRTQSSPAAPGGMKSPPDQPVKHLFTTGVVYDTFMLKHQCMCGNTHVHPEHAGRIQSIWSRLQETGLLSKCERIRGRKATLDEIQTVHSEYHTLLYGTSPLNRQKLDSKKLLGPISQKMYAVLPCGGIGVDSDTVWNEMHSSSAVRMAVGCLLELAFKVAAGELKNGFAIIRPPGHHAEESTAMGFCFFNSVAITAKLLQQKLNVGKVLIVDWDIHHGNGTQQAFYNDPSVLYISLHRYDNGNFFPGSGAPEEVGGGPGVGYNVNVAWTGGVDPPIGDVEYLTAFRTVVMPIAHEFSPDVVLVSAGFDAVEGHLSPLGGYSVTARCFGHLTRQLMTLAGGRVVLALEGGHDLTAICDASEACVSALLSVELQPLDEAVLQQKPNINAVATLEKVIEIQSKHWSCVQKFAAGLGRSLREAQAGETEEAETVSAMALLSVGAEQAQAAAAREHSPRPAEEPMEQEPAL
Sequence of Histone deacetylase 9 (Q9UKV0 whole entry, the tested form may be a part): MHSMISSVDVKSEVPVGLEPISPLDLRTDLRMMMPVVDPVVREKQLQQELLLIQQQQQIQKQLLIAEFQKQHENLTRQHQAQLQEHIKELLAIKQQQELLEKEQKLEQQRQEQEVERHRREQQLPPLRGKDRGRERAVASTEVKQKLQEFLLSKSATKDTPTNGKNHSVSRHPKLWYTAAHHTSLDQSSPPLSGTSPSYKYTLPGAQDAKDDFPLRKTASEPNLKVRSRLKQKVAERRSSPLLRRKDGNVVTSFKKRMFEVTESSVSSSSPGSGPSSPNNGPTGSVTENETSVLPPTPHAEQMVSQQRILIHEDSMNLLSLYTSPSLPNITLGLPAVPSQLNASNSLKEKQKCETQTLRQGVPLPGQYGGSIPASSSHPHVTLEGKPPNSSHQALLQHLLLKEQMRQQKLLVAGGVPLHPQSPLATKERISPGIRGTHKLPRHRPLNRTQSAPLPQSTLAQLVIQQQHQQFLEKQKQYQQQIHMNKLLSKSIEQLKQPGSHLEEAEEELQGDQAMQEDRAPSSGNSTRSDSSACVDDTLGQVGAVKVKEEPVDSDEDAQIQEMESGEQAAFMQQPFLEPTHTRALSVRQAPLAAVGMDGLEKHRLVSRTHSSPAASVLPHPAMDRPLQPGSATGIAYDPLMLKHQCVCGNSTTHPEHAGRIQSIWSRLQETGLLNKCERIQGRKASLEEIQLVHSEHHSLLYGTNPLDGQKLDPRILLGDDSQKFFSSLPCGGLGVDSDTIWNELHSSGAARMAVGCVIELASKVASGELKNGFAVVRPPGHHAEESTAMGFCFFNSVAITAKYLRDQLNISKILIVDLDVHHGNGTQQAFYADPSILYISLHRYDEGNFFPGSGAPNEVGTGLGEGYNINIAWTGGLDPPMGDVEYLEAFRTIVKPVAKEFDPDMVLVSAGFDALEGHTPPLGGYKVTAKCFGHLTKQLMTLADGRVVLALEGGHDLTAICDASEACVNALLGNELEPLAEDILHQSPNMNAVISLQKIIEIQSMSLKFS
Sequence of Histone deacetylase 4 (P56524 whole entry, the tested form may be a part): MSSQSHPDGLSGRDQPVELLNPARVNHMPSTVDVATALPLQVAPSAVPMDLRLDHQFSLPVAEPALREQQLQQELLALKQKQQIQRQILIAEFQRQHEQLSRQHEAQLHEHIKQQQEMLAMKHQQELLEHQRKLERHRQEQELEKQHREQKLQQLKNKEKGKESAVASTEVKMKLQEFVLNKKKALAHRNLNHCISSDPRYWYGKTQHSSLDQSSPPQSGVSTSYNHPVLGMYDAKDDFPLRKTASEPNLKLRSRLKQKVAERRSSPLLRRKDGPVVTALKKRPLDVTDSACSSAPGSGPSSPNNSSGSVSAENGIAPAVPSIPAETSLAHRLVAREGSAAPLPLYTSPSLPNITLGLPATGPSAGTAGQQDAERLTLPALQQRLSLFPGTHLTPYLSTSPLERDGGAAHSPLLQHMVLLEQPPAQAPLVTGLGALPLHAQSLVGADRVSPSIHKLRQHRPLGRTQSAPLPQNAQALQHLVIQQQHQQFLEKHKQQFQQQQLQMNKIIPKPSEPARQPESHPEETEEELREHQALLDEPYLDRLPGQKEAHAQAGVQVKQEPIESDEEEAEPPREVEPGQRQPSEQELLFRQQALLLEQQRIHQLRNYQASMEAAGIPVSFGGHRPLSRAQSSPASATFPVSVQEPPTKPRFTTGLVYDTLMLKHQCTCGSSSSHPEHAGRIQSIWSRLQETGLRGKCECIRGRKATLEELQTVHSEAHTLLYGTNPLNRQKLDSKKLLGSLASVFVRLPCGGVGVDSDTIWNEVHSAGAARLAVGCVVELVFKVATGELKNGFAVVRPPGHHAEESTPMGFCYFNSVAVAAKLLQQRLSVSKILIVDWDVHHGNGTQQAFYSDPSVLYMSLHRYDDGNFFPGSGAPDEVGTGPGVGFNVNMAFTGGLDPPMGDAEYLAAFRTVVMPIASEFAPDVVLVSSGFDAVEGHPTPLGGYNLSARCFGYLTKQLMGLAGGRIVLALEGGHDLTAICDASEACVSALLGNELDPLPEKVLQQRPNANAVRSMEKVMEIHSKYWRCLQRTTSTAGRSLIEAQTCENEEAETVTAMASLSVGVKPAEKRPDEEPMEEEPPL
Sequence of Histone deacetylase 2 (Q92769 whole entry, the tested form may be a part): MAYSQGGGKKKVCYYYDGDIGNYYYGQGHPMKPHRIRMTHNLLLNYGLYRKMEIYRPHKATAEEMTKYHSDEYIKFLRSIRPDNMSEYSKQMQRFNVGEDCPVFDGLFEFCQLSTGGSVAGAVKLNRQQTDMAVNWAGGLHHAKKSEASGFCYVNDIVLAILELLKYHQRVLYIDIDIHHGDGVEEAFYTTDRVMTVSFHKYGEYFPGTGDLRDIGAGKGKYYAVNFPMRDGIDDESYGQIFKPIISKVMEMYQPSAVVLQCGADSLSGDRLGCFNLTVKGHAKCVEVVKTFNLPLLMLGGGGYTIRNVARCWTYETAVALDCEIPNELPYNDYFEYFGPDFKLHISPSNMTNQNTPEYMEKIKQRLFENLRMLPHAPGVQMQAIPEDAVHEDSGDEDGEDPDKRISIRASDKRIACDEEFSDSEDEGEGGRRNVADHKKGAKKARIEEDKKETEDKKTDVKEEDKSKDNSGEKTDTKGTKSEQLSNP

For `O=C(CCCCCN1C(=O)c2cccc3c(NCc4ccccc4)ccc(c23)C1=O)NO`, the concentration for half-maximal inhibition (IC50) in [1] worked out at 660 nM; in data set [2], 360 nM; against Histone deacetylase 9, 9300 nM; at Histone deacetylase 4, 5500 nM; at Histone deacetylase 7 it was 3200 nM; on Histone deacetylase 2, 850 nM. The IC50 was 3400 nM at Histone deacetylase 5 and 1980 nM on Histone deacetylase 1. Moreover, the Ratio IC50 is 560 to 566 in the data set listed under Homo sapiens [3] and greater than 2000 in the data set filed under Homo sapiens [5]. The Drug uptake result in data set [4] is reported as “Active”.
Regarding `CCCNc1ccc2c3c(cccc13)C(=O)N(CCCCCC(=O)NO)C2=O`, the IC50 in data set [1] was 320 nM; in data set [2], 110 nM; against Histone deacetylase 9, greater than 10000 nM; at Histone deacetylase 4, greater than 10000 nM; at Histone deacetylase 7, 9400 nM; on Histone deacetylase 2 it was 420 nM. Also, the concentration for half-maximal inhibition (IC50) on Histone deacetylase 5 turned out to be 5300 nM; on Histone deacetylase 1, 590 nM. The Ratio IC50 is 120 to 123 in the data set listed under Homo sapiens [3] and greater than 2000 in the data set listed under Homo sapiens [5]. For the same compound, the Drug uptake entry in data set [4] is “Active”.
